Screening results deposited in PubChem BioAssay by Broad Institute.
This excerpt belongs to a sample that is enriched for hits.
GSK3 alpha inh: human GSK-3 alpha kinase inhibition | 320,000 tested, 0.1% active | ADP-Glo luminescence, 60 min | inhibition, % at 10 µM | P49840;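 active = more than half of replicates show inhibition above 20%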;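 also: GST-tagged GSK-3 alpha with peptide substrate and 25 µM ATP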
Target sequence (P49840 whole entry, looked up): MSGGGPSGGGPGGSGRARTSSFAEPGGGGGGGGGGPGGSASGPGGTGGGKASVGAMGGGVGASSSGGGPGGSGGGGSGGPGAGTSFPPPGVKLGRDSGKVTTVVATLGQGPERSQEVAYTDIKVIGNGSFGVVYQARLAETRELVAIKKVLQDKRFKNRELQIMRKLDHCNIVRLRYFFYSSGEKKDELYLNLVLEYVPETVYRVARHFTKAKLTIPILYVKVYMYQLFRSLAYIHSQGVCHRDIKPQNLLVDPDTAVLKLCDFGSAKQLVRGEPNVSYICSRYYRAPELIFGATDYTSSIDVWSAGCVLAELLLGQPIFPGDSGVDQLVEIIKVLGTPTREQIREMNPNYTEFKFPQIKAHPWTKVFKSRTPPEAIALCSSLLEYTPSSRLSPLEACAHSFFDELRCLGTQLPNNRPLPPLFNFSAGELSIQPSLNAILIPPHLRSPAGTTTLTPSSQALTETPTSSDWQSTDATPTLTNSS
CDK5 inh: inhibitors of human CDK5/p35 kinase; Recombinant CDK5/p35, ADP-Glo luminescence, 60 min; inhibition, % at 10 µM; 330,000 tested, 0.01% active; AID 488839;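 active = highest replicate inhibition of at least 50% and at least 75% of replicates reaching 50%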
STK33 inh: human STK33 kinase inhibition; Q9BYT3; purified STK33, MBP phosphorylation, ADP-Glo luminescence; inhibition, % at 10 µM; 320,000 tested, 0.073% active;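 active = inhibition at or above 25%, using the most active replicate where run in duplicate; inactive = inhibition below 25%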
DYRK1A inh: inhibitors of rat Dyrk1A kinase; Q63470; ADP-Glo luminescence, NFATc1 peptide; inhibition, % at 12.5 µM; 310,000 tested, 0.43% active; AID 504441; in the data active = inhibition above about 50%
GSK3beta inhib: human GSK3beta kinase inhibition; P49841; GST-GSK3beta kinase, ADP-Glo luminescence, 60 min; active compounds read low; activity score (negative = inhibition), % at 10 µM; 300,000 tested, 0.038% active; AID 2097;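 active = more than half of replicate wells score below -50%, meaning over 50% inhibition versus plate controls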
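Test system – GST-tagged human GSK3beta kinase, cell-free · Incubation – 60 min enzyme reaction, room temperature · Signal – ADP-Glo luminescence · Also added – peptide substrate and ATP at 25 µM · Controls – DMSO neutral wells and GW8510 at 20 µM as positive · Buffer or medium – Tris/MgCl2 kinase buffer · Measure – Luminescence-derived activity versus plate DMSO and GW8510 wells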
ADP-Glo artifact: counter-screen for Dyrk1A inhibitors: ADP-Glo luciferase artifacts. shares compounds with DYRK1A inh. ADP-Glo luciferase artifact assay, no Dyrk1A, luminescence. AC50, µM (titrated, usually from 12 µM). 1,300 tested, under 10 active. AID 588348;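 active = fitted half-maximal dose AC50 no more than ten times the top valid tested dose, with luminescence dropping as dose rises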
Hits are given with their value; – = inactive; · = not tested or not shown.

SMILES	GSK3 alpha inh	CDK5 inh	STK33 inh	DYRK1A inh	GSK3beta inhib	ADP-Glo artifact
O=C(O)/C=C/c1ccc(O)cc1	–	–	–	57	–	–
O=C(COC(=O)c1cccs1)c1ccc2c(c1)OCCO2	–	–	–	–	–	·
Nc1nnc(-c2cccc(F)c2)s1	–	–	–	–	–	·
NC(=O)c1c(NC(=O)c2ccc(N3C(=O)CCC3=O)cc2)sc2c1CCCC2	–	–	–	59.8	·	–
O=C1C(C=NCc2cccnc2)=C(O)c2ccccc21	·	–	·	–	–	·
c1ccc2c(-c3ccncc3)c[nH]c2c1	–	–	–	76	–	–
O=c1[nH]c2cnn(-c3ccccc3)c2c(=O)n1O	·	–	·	·	·	·
Nc1ncnc(N2CCOCC2)n1	·	–	·	–	·	·
COCCNc1cc(C)nc2c(-c3ccccc3OC)c(C)nn12	–	–	–	57	–	–
CC(C)c1ccc(/C=C/C(=O)Nc2nc3ccc([N+](=O)[O-])cc3s2)cc1	–	–	–	–	–	·
O=S(=O)(SC1=NCCN1)c1ccccc1	·	–	·	–	·	·
CC(C)(C)OC(=O)N(CCc1ccccc1)Cc1cccc(OCc2cccc(NC(=O)c3ccccc3)c2)c1	·	–	·	·	·	·
Cc1ccc(N=c2oc3cc(O)ccc3cc2C(N)=O)cc1	–	–	–	77	–	–
O=C(C(=O)N(Cc1ccccc1)Cc1ccccc1)c1c(-c2ccccc2)[nH]c2ccccc12	·	–	·	·	·	·
O=C(/C=C/c1ccccc1)Nc1cccnc1Oc1ccccc1F	–	–	–	51	–	–
O=C(Nc1nc(-c2ccncc2)cs1)c1ccco1	–	–	–	76	–	–
CC(NC(C(=O)c1ccccc1)c1ccccc1)c1ccccc1 (stereo unspecified)	·	–	·	–	·	·
CC12CCC(C(N)C1=O)C2(C)C (stereo unspecified)	·	–	·	–	·	·
COc1ccc2[nH]c(C(=O)O)c(CCN3C(=O)c4ccc(C(=O)O)cc4C3=O)c2c1	–	–	–	–	–	·
O=[N+]([O-])c1ccc(O)c(/C=N/n2c(-c3ccccc3)n[nH]c2=S)c1	–	–	–	56.6	–	–
Cc1cccc(OCC(=O)Nc2nc3ccc([N+](=O)[O-])cc3s2)c1	–	–	–	64	–	–
O=C(OCC1CCC=CO1)C1CCC=CO1 (stereo unspecified)	·	–	·	–	·	·
FC(F)(F)c1ccc(C2Nc3cccc4cccc(c34)N2)cc1	·	–	·	–	·	·
O=C1C(Cl)=C(N2CCC(C(=O)O)CC2)C(=O)c2ccccc21	–	–	–	61.0	–	–
CC[C@@](C)(NS(=O)(=O)OCC(Cl)(Cl)Cl)c1ccccc1	–	–	–	57	–	–
SMILES	GSK3 alpha inh	CDK5 inh	STK33 inh	DYRK1A inh	GSK3beta inhib	ADP-Glo artifact
COCCCn1c(SCC(=O)NC2CCCCC2)nnc1-c1ccncc1	–	–	–	51	–	–
O=C(COC(=O)c1cc(=O)[nH]c2ccccc12)Nc1nc(-c2ccc(F)cc2)cs1	·	–	·	–	·	·
Nc1nc(Nc2ccccc2)nc2ccccc12	–	–	–	56.4	–	–
Cc1ccc(-n2c(=O)c3c4c(sc3n3c(=S)[nH]nc23)CCC4)cc1	–	–	–	–	–	·
Cc1ccc(S(=O)(=O)/N=C2\C=C(Nc3cccc(C(=O)O)c3)C(=O)c3ccccc32)c(C)c1	–	–	–	76	–	–
CCOC(=O)c1ccc(NC(=S)Nc2ccc(Br)cc2N)cc1	–	–	–	63	–	–
CC(O)(c1ccccc1)c1ccc2ccccc2n1 (stereo unspecified)	·	–	·	–	·	·
COc1ccc(-c2nc(-c3ccccn3)ncc2S(C)(=O)=O)cc1	·	–	–	–	–	·
Cc1nc(NC(=O)c2ccccc2)sc1-c1csc(N)n1	–	–	–	60	–	–
CN1CCN(C2=C(NS(=O)(=O)c3ccccc3)C(=O)c3ccccc3C2=O)CC1	–	–	–	–	–	·
CCN(C(=O)CSc1nnnn1C)C1CCS(=O)(=O)C1 (stereo unspecified)	·	–	·	–	·	·
N#C/C(=C\c1cccs1)c1nc2ccccc2[nH]1	–	–	–	–	–	·
CCC(=O)Nc1nc(-c2ccc3c(c2)OCCO3)cs1	–	–	–	52	–	–
Cc1ccc(CNC(=O)C2CCN(S(=O)(=O)c3cccc4nonc34)CC2)cc1	–	–	–	–	–	·
COc1cc2cnc(-c3ccccc3)c(-c3ccc([N+](=O)[O-])cc3)c2cc1OC	–	–	–	51	·	–
CC1(C)C=Cc2cc3ccc(=O)oc3cc2O1	–	–	–	59	–	–
O=C1C=C(N2CCOCC2)c2ccccc2C1=O	–	–	–	56	–	–
COc1ccc(NC(=O)N(C)C[C@H]2Oc3c(NS(=O)(=O)c4cccs4)cccc3C(=O)N([C@@H](C)CO)C[C@@H]2C)cc1	–	–	–	55	·	–
CCOc1ccc(/C=C2\SC(N3CCc4ccccc4C3)=NC2=O)cc1	–	–	–	–	–	·
CC(C)C[C@@H](CN)NC(=O)c1nc[nH]c1C(=O)N[C@@H](CC(C)C)C(=O)CNC[C@H](C)NC(=O)c1nc[nH]c1C(=O)N[C@@H](CC(=O)O)C(=O)O	·	–	·	–	·	·
O=C(Nc1nc2ccccc2s1)c1ccccc1	–	–	–	–	–	·
Cn1c(=O)c2[nH]c(NN=Cc3cccc(Br)c3)nc2n(C)c1=O	·	–	·	–	·	·
O=c1c2c3c(sc2n2c(=S)[nH]nc2n1-c1ccccc1)CCC3	–	–	–	55	–	–
O=C(CSc1nc(-c2cccs2)cc(C(F)(F)F)n1)NCCCn1ccnc1	–	–	–	–	–	·
COc1ccc(Nc2ncnc3ccccc23)c(OC)c1	–	–	–	–	–	·
SMILES	GSK3 alpha inh	CDK5 inh	STK33 inh	DYRK1A inh	GSK3beta inhib	ADP-Glo artifact
O=C(/C=C/c1ccc(O)cc1)c1ccc(O)cc1O	–	–	–	–	–	·
Clc1ccc2[nH]c3c(c2c1)CCc1cn[nH]c1-3	–	–	–	51	–	–
CN(C)CCNc1ccc(CO)c2oc3ccc(O)cc3c(=O)c12	·	–	·	52.4	·	–
Nc1nc2cc(Cl)c(Br)cc2o1	·	–	·	–	·	·
O=C(O)c1[nH]c2ccc(Cl)cc2c1CCN1C(=O)c2ccccc2C1=O	–	–	–	66.3	–	–
O=C1CCCC2=C1Sc1ccc(Cl)cc1N2	–	–	–	54	–	–
CCC1([N+](=O)[O-])COC(c2ccc(OC)cc2)OC1 (stereo unspecified)	·	–	·	–	·	·
CN1/C(=N\O)c2cccc3cccc1c23	·	–	–	66.3	–	–
CCCCn1c(N2CCC(Cc3ccccc3)CC2)nc2c1c(=O)[nH]c(=O)n2C	–	–	–	56	–	–
